Data as given in ChEMBL document CHEMBL3112538, “Novel spirooxindole-pyrrolidine compounds: synthesis, anticancer and molecular docking studies” (2014).
The source made the active and inactive calls. No cut-off for these calls is given here.

Assays:
A549 [1] = test: Cytotoxicity against human A549 cells at 50 ug/ml by MTT assay; format: functional
Method in brief: (§1)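 A549 cells (NCIS Pune) grown in DMEM with 10% FBS, 2 mM L-glutamine, penicillin/streptomycin, pH 7.2. 5 × 10^5 cells were seeded with compound at 100, 50 or 25 per mL and kept at 37 °C, 5% CO2. MTT (1 mg/mL, 4 h) was added, formazan dissolved in DMSO and read at 540 nm. IC50 is the mean of three replicate experiments; Duncan test at P = 0.05.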

A549 [2] = test: Cytotoxicity against human A549 cells at 100 ug/ml by MTT assay; format: functional; method in brief: as §1
A549 [3] = test: Cytotoxicity against human A549 cells at 25 ug/ml by MTT assay; format: functional; method in brief: as §1
A549 [4] = test: Induction of apoptosis in human A549 cells assessed as DNA fragmentation at 25 ug/ml after 24 hrs by agarose gel electrophoresis; format: functional, cell-based
Method in brief: (§2)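 A549 cells were exposed to compound for 24 h. 1 × 10^6 cells were pelleted, PBS-washed and lysed at 4 °C for 15 min in 10 mM Tris-HCl pH 7.4 with 10 mM EDTA and 0.5% Triton X-100. Supernatant was treated with proteinase K (60 °C, 60 min) then RNase A (37 °C, 60 min). DNA was isopropanol/NaCl precipitated overnight and run on a 2% agarose gel.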

A549 [5] = test: Cytotoxicity against human A549 cells by MTT assay; format: functional, cell-based; method in brief: as §1
A549 [6] = test: Cytotoxicity against human A549 cells assessed as growth inhibition at 25 ug/ml after 24 hrs by agarose gel electrophoresis; format: functional, cell-based; method in brief: as §2

| SMILES | inhibition at 50 µg/mL (A549 [1]) [%] | inhibition at 100 µg/mL (A549 [2]) [%] | inhibition at 25 µg/mL (A549 [3]) [%] | Activity (A549 [4]) | Activity (A549 [5]) | growth inhibition (GI) (A549 [6]) |
| --- | --- | --- | --- | --- | --- | --- |
| Cc1ccc2c(c1)[C@]1(C(=O)N2)N2CSCC2[C@H](c2ncc[nH]2)[C@@]1(C#N)C(=O)c1c[nH]c2ccccc12 (some centres not stated) | 75.8 | 84.3 | 66.3 | Active | Dose-dependent effect | Active |
| COc1ccc2[nH]cc(C(=O)[C@]3(C#N)[C@@H](c4ncc[nH]4)CN(C)[C@]34C(=O)Nc3ccc(I)cc34)c2c1 | 22.2 | 50.2 | 3.7 | – | Dose-dependent effect | – |
| N#C[C@@]1(C(=O)c2c[nH]c3ccccc23)[C@@H](c2ncc[nH]2)C2CSCN2[C@]12C(=O)Nc1ccc(I)cc12 (some centres not stated) | 56.3 | 69 | 24.5 | – | Dose-dependent effect | – |
| COc1ccc2[nH]cc(C(=O)[C@]3(C#N)[C@@H](c4ncc[nH]4)C4CSCN4[C@]34C(=O)Nc3ccc(F)cc34)c2c1 (some centres not stated) | 31.1 | 56.2 | 15.7 | – | Dose-dependent effect | – |
| COc1ccc2[nH]cc(C(=O)[C@]3(C#N)[C@@H](c4ncc[nH]4)C4CSCN4[C@]34C(=O)Nc3ccc(Cl)cc34)c2c1 (some centres not stated) | 72.1 | 81.8 | 55.2 | Active | Dose-dependent effect | Active |
| Cc1ccc2c(c1)[C@]1(C(=O)N2)N(C)C[C@H](c2ncc[nH]2)[C@@]1(C#N)C(=O)c1c[nH]c2ccccc12 | 53.5 | 77.3 | 26.7 | Active | Dose-dependent effect | Active |
| N#C[C@@]1(C(=O)c2c[nH]c3ccccc23)[C@@H](c2ncc[nH]2)C2CSCN2[C@]12C(=O)Nc1ccc([N+](=O)[O-])cc12 (some centres not stated) | 63.4 | 76.8 | 28 | – | Dose-dependent effect | – |
| CN1C[C@H](c2ncc[nH]2)[C@@](C#N)(C(=O)c2c[nH]c3ccccc23)[C@@]12C(=O)Nc1ccccc12 | 6.3 | 23.2 | 3.1 | – | Dose-dependent effect | – |
| COc1ccc2[nH]cc(C(=O)[C@]3(C#N)[C@@H](c4ncc[nH]4)C4CSCN4[C@]34C(=O)Nc3ccc(Br)cc34)c2c1 (some centres not stated) | 68.4 | 82.7 | 36.2 | – | Dose-dependent effect | – |
| CN1C(=O)[C@@]2(c3ccccc31)N(C)C[C@H](c1ncc[nH]1)[C@@]2(C#N)C(=O)c1c[nH]c2ccccc12 | 4.3 | 7.4 | 3.3 | – | Dose-dependent effect | – |
| COc1ccc2[nH]cc(C(=O)[C@]3(C#N)[C@@H](c4ncc[nH]4)CN(C)[C@]34C(=O)Nc3ccc(F)cc34)c2c1 | 35.6 | 66.2 | 9.9 | – | Dose-dependent effect | – |
| N#C[C@@]1(C(=O)c2c[nH]c3ccccc23)[C@@H](c2ncc[nH]2)C2CSCN2[C@]12C(=O)Nc1ccc(Br)cc12 (some centres not stated) | 9 | 15.6 | 5.1 | – | Dose-dependent effect | – |
| COc1ccc2[nH]cc(C(=O)[C@]3(C#N)[C@@H](c4ncc[nH]4)C4CSCN4[C@]34C(=O)N(C)c3ccccc34)c2c1 (some centres not stated) | 68.5 | 80.1 | 52.9 | – | Dose-dependent effect | – |
| CN1C[C@H](c2ncc[nH]2)[C@@](C#N)(C(=O)c2c[nH]c3ccccc23)[C@@]12C(=O)Nc1ccc(Cl)cc12 | 30.9 | 51.5 | 6.9 | – | Dose-dependent effect | – |
| COc1ccc2[nH]cc(C(=O)[C@]3(C#N)[C@@H](c4ncc[nH]4)CN(C)[C@]34C(=O)Nc3ccc([N+](=O)[O-])cc34)c2c1 | 4.3 | 6.8 | 3 | – | Dose-dependent effect | – |
| COc1ccc2[nH]cc(C(=O)[C@]3(C#N)[C@@H](c4ncc[nH]4)C4CSCN4[C@]34C(=O)Nc3ccccc34)c2c1 (some centres not stated) | 72.1 | 83.3 | 54.4 | Active | Dose-dependent effect | Active |
| N#C[C@@]1(C(=O)c2c[nH]c3ccccc23)[C@@H](c2ncc[nH]2)C2CSCN2[C@]12C(=O)Nc1ccc(F)cc12 (some centres not stated) | 33.5 | 66.2 | 15.5 | – | Dose-dependent effect | – |
| CN1C[C@H](c2ncc[nH]2)[C@@](C#N)(C(=O)c2c[nH]c3ccccc23)[C@@]12C(=O)Nc1ccc(I)cc12 | 6.8 | 14.9 | 5.9 | – | Dose-dependent effect | – |
| COc1ccc2[nH]cc(C(=O)[C@]3(C#N)[C@@H](c4ncc[nH]4)CN(C)[C@]34C(=O)N(C)c3ccccc34)c2c1 | 79.2 | 85 | 66.3 | – | Dose-dependent effect | – |
| COc1ccc2[nH]cc(C(=O)[C@]3(C#N)[C@@H](c4ncc[nH]4)C4CSCN4[C@]34C(=O)Nc3ccc([N+](=O)[O-])cc34)c2c1 (some centres not stated) | 5.1 | 9 | 3.3 | – | Dose-dependent effect | – |
| COc1ccc2[nH]cc(C(=O)[C@]3(C#N)[C@@H](c4ncc[nH]4)CN(C)[C@]34C(=O)Nc3ccc(Br)cc34)c2c1 | 9.9 | 13.4 | 5.1 | – | Dose-dependent effect | – |
| CN1C[C@H](c2ncc[nH]2)[C@@](C#N)(C(=O)c2c[nH]c3ccccc23)[C@@]12C(=O)Nc1ccc(Br)cc12 | 9.8 | 34.2 | 4.4 | – | Dose-dependent effect | – |
| N#C[C@@]1(C(=O)c2c[nH]c3ccccc23)[C@@H](c2ncc[nH]2)C2CSCN2[C@]12C(=O)Nc1ccccc12 (some centres not stated) | 79.3 | 85.6 | 59.9 | Active | Dose-dependent effect | Active |
| COc1ccc2[nH]cc(C(=O)[C@]3(C#N)[C@@H](c4ncc[nH]4)CN(C)[C@]34C(=O)Nc3ccccc34)c2c1 | 74.4 | 83 | 62.8 | – | Dose-dependent effect | – |
| COc1ccc2[nH]cc(C(=O)[C@]3(C#N)[C@@H](c4ncc[nH]4)CN(C)[C@]34C(=O)Nc3ccc(Cl)cc34)c2c1 | 15.2 | 23 | 4.7 | – | Dose-dependent effect | – |
| CN1C[C@H](c2ncc[nH]2)[C@@](C#N)(C(=O)c2c[nH]c3ccccc23)[C@@]12C(=O)Nc1ccc([N+](=O)[O-])cc12 | 33.4 | 56.6 | 8.8 | – | Dose-dependent effect | – |
| N#C[C@@]1(C(=O)c2c[nH]c3ccccc23)[C@@H](c2ncc[nH]2)C2CSCN2[C@]12C(=O)Nc1ccc(Cl)cc12 (some centres not stated) | 13.4 | 24 | 6 | – | Dose-dependent effect | – |
| CN1C[C@H](c2ncc[nH]2)[C@@](C#N)(C(=O)c2c[nH]c3ccccc23)[C@@]12C(=O)Nc1ccc(F)cc12 | 9 | 22.2 | 4.5 | – | Dose-dependent effect | – |
